The source of these data is ChEMBL document CHEMBL3046326, “Screening of dialkoxybenzenes and disubstituted cyclopentene derivatives against the cabbage looper, Trichoplusia ni, for the discovery of new feeding and oviposition deterrents” (J Agric Food Chem, 2007).

As a reminder, the mortality is the share of the test organisms that died.

The subject of assay [1] is Trichoplusia ni. Kind of assay: Oviposition deterrent activity against adult female Trichoplusia ni (cabbage looper) moths introduced along with male moths into oviposition cage containing compound pretreated cabbage leaves assessed as eggs laying on the leaf disks at 0.25% after 48 hr by oviposition choice bioassay. It counts as functional. The gist of the method:
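Choice test with moths from larvae reared on normal diet from neonate to pupation. Pupae were sexed and held separately until emergence. Cabbage leaves were treated with test substance at 0.25% or left as control, and eggs per leaf were counted after 48 h. ODI = [(C − T)/(C + T)] × 100 from egg numbers on control and treated leaves.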

The test system of assay [2] is Trichoplusia ni. Kind of assay: Toxicity against third-instar larval stage of Trichoplusia ni (cabbage looper) assessed as mortality at 0.25% measured after 24 hr by contact toxicity bioassay. It counts as functional. The gist of the method: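 Third-instar larvae were sprayed directly with test solution at 0.25% in filter-paper-lined Petri dishes. They were then moved to dishes holding a small piece of artificial diet. Mortality was scored 24 h after spraying. The test applied only to compounds giving >50% feeding deterrence at 50 µg/cm².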

Assay [3] has as its system Trichoplusia ni. In words: Toxicity against third-instar larval stage of Trichoplusia ni (cabbage looper) assessed as mortality measured after 24 hr by contact toxicity bioassay. It counts as functional. The gist of the method: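 Third-instar larvae were hand-sprayed directly with test solutions in filter-paper-lined Petri dishes, then moved to dishes holding a small piece of artificial diet. Mortality was recorded at 24 h.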

The test system of assay [4] is Trichoplusia ni. Kind of assay: Feeding deterrent activity against freshly molted third-instar larval stage of Trichoplusia ni (cabbage looper), Trichoplusia ni at 50 ug/cm'2 after 3 to 5 hr by leaf disk choice bioassay. In kind it is functional. The gist of the method: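 Leaf disk choice with freshly molted third instar larvae starved 4–5 h. One disk was painted on each side with 10 µL solution giving 50 µg/cm², the other with carrier solvent. Twenty-five larvae per treatment, stopped at ~50% control disk consumption (3–5 h). Deterrence = [(C − T)/(C + T)] × 100 from consumed areas; mean ± SE, Tukey's test p < 0.05.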

Assay [5] relates to Trichoplusia ni. In words: Feeding deterrent activity against freshly molted third-instar larval stage of Trichoplusia ni (cabbage looper) after 3 to 5 hr by leaf disk choice bioassay. In kind it is functional, organism-based. The procedure, abridged:
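Choice test: freshly molted third instar larvae, starved 4–5 h, offered two leaf disks, one painted on each side with 10 µL test solution and one with carrier solvent only. Twenty-five larvae per treatment. Ended when ~50% of the control disk was eaten (normally 3–5 h). Consumed areas measured. DC50 derived by linear regression of at least four concentrations (3.12–25 µg/cm²).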

The test system of a further assay is Helicoverpa zea. Kind of assay: Larvicidal activity against Helicoverpa zea (corn earworm) assessed as growth inhibition at 3 mM/kg relative to control by chronic feeding bioassay. Conditions: read-out: GI. In kind it is functional.

As for `CCCCCOc1ccc(OCC)cc1` [1-ethoxy-4-pentoxybenzene], the results for the Activity in the assay on Trichoplusia ni [1] and in the assay on Trichoplusia ni [4] were 56.6% and 90.7%, respectively. In addition, the mortality in the assay on Trichoplusia ni [2] is reported as 96.8%. Further, the LC50 with Trichoplusia ni [3] was 0.03%. In the assay on Trichoplusia ni [5], this compound came in with a DC50 of 23.4 microg/cm2.

Turning to `CCOc1ccc(OC)cc1` [1-methoxy-4-ethoxybenzene], the Activity was determined as 6% in the assay with Trichoplusia ni [1] and 80.2% with Trichoplusia ni [4]. The mortality in the assay on Trichoplusia ni [2] is 23.3%. For the same compound, the LC50 in the assay on Trichoplusia ni [3] is given as 0.03%. The DC50 in the assay with Trichoplusia ni [5] worked out at 34.6 microg/cm2.

For the compound `C=C1C(=O)O[C@@H]2[C@H]1CC[C@H](C)[C@]1(O)C=CC(=O)[C@@]21C` [PARTHENIN], the inhibition of growth at 3000 µM in the assay with Helicoverpa zea amounted to 59%.
